KCNQ1 inh: blocks the human KCNQ1 potassium channel | P51787 | CHO-K1 KCNQ1, FluxOR thallium flux fluorescence; active compounds read high | B-score at 10 µM | 1.3% of 310,000 active | AID 2642;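 active = compounds whose thallium flux B-score, printed positive for inhibition, exceeds three library SD while starting fluorescence stays within three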;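 note: channel opened by potassium depolarization with thallium stimulus after 20 min compound exposure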
KCNK9 block: inhibitors of human KCNK9 two-pore domain potassium channel; HEK293 KCNK9, FluxOR thallium flux fluorescence; active compounds read low; AID 488922; 1.2% of 310,000 active; Q9NPC2; B-score at 10 µM;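 active = ratio B-score over 3 SD below the library mean, with starting fluorescence within 5 SD of its mean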;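 note: negative B-score means less thallium flux so channel inhibition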
Kir21 inh: Kir2.1 (mouse) channel inhibition; 0.85% of 310,000 active; B-score at 10 µM; P35561; HEK293-Kir2.1, FluxOR thallium flux fluorescence; active compounds read low;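 active = fluorescence ratio B-score at or below minus 3 SD of library scores, with starting-brightness B-score within 2 SD, cut at about -4.2 in these data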;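 note: channel flux triggered by added potassium and thallium sulfate stimulus; B-score of peak minus minimum fluorescence over baseline after thallium stimulus; more negative B-score means stronger Kir2.1 block with less thallium influx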
KCNK3 inh: human KCNK3 channel inhibition, primary screen; CHO-KCNK3 thallium flux, FluxOR fluorescence; active compounds read low; B-score at 10 µM; 0.84% of 340,000 active; AID 602410;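 active = B-score under library mean minus 4 SD, starting fluorescence ratio at most library mean plus 5 SD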;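 note: more negative B-score means stronger inhibition of thallium flux through KCNK3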
hERG protect: compounds protecting human hERG from proarrhythmic drug block | 0.51% of 310,000 active | CHO-hERG, FluxOR thallium flux, dofetilide IC70 present | activation (rescue from dofetilide block), less the hit threshold, % at 10 µM | AID 1511;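 active = activation above the mean of controls blocked by dofetilide plus 5 SD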;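 note: thallium influx through hERG after potassium depolarization seen as dye fluorescence rise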
KCNQ1 act: potentiates or activates the human KCNQ1 potassium channel; 0.35% of 310,000 active; P51787; CHO-K1 KCNQ1, thallium flux FluxOR fluorescence; active compounds read high; B-score at 10 µM;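 active = fluorescence ratio B-score, a plate-corrected score, at least three library SD, with initial intensity B-score within 5 SD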
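Material: CHO-K1 cells stably expressing KCNQ1. Medium: assay buffer for compound exposure, DMSO matched across wells. Reagent: K+/Tl+ depolarizing stimulus. Compound dosing: single-concentration screen. Times: 37 °C overnight plating, 90-min dark dye load, 20-min compound pretreatment. Technique: FluxOR Tl+ flux fluorescence.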
KCNQ1 inh valid: confirmation of human KCNQ1 potassium channel inhibitors; KCNQ1 cell line, FluxOR thallium flux fluorescence; inhibition, % at 10 µM; shares compounds with KCNQ1 inh; 93% of 1,600 active; AID 588353;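 active = primary screen active, with duplicate mean exceeding buffer control mean plus 3 SD of buffer wells, cut at about 28% in these data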;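 note: 0% = buffer control ratio and 100% = XE991 inhibitor control ratio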
CHO KCNQ1 ctr: counter-screen for KCNQ1 inhibitors: effect in parental CHO cells; shares compounds with KCNQ1 inh; AID 588366; fluorescence ratio (Tl flux) at 10 µM; 21% of 1,600 active; parental CHO-K1, FluxOR thallium flux fluorescence ratio; active compounds read low; zero means no signal rise above baseline;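 active = mean of duplicate thallium-flux fluorescence ratios in parental host cells more than 5 SD below the buffer control mean, cut at about 0.38 in these data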;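 note: ratio is peak minus minimum fluorescence divided by baseline fluorescence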
KCNQ1 APC inh: human KCNQ1 inhibition validated by electrophysiology | shares compounds with KCNQ1 inh | KCNQ1-CHO cells, automated patch clamp current | calls only at 10 µM | 20% of 490 active | AID 624120;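 active = KCNQ1 current drop exceeding 3 SD of negative control wells, seen in both duplicate runs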;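 note: steady state current during a 2 s step from -80 to +40 mV; negative values mean current inhibition and positive values mean potentiation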
KCNQ2 spec: KCNQ1 inhibitor that also blocks rat KCNQ2 channel; shares compounds with KCNQ1 inh; AID 651746; 71% of 1,600 active; KCNQ2 cells, FluxOR thallium flux fluorescence; inhibition, % at 10 µM;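 active = mean percent inhibition of the KCNQ2 thallium signal more than 5 SD above the buffer-only control wells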;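 note: KCNQ2 expressed in CHO cells; 0% = buffer control wells and 100% = XE-991 inhibitor control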
Target sequence (O88943 whole entry, looked up): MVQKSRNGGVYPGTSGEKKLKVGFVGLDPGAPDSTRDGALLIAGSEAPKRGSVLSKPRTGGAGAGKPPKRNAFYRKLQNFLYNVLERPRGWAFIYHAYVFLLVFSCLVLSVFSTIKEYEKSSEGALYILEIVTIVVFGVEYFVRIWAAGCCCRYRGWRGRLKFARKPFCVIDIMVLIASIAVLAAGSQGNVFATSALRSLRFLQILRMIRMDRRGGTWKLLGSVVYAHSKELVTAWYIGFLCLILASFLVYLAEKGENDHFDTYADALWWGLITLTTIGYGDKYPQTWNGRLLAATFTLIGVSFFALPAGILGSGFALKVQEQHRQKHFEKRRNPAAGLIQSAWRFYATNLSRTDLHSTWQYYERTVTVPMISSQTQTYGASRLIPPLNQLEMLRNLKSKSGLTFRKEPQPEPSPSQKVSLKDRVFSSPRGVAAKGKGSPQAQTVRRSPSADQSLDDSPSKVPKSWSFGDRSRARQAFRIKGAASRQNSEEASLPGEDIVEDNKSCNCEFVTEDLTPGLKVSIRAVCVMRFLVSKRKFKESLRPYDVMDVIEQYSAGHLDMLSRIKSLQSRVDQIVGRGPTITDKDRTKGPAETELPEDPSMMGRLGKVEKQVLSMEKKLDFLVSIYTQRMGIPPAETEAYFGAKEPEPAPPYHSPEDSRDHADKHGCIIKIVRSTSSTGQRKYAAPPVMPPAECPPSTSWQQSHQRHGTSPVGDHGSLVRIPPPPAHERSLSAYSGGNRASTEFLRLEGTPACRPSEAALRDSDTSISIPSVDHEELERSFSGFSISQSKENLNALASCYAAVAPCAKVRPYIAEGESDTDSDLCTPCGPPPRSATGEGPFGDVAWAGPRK
KCNQ1 KCNE1 spec: human KCNQ1/KCNE1 inhibition in KCNQ1 specificity screen. shares compounds with KCNQ1 inh. KCNQ1/KCNE1 cells, FluxOR thallium flux fluorescence. inhibition, % at 10 µM. 77% of 1,600 active;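 active = mean percent inhibition of duplicate wells above the buffer-only control mean plus 3 SD of those controls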;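 note: 0% = buffer only wells and 100% = XE-991 inhibitor control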
Starred values were filed as active, the others as inactive. An excerpt weighted towards active compounds, which were near 3.8% of everything screened.

Results for CC(C)COC(=O)NCCOC(=O)Nc1cccc(Cl)c1 ?
KCNQ1 inh: 8*; KCNK9 block: inactive; Kir21 inh: -1.4; KCNK3 inh: inactive; hERG protect: -13; KCNQ1 act: inactive; KCNQ1 inh valid: 124*; CHO KCNQ1 ctr: 0.46; KCNQ1 APC inh: active; KCNQ2 spec: 113%*; KCNQ1 KCNE1 spec: 91%*

Results for O=C(Nc1nc(-c2ccccc2)cs1)c1ccccc1NS(=O)(=O)c1ccc(F)cc1 ?
KCNQ1 inh: 10*; KCNK9 block: inactive; Kir21 inh: -0.8; KCNK3 inh: inactive; hERG protect: -29; KCNQ1 act: inactive; KCNQ1 inh valid: 105*; CHO KCNQ1 ctr: 0.33*; KCNQ2 spec: inactive; KCNQ1 KCNE1 spec: 151%*

What do the screens show for `Cc1ccc(-c2ccc(C(=O)O)[nH]2)cc1`?
KCNQ1 inh: inactive; KCNK9 block: inactive; Kir21 inh: -0.16; KCNK3 inh: inactive; hERG protect: -12; KCNQ1 act: inactive

What do the screens show for `CC(=O)N1CC(C)Oc2ccc(S(=O)(=O)NC(CC(=O)O)c3cc(C)ccc3C)cc21` (centres undefined)?
KCNQ1 inh: inactive; KCNK9 block: inactive; Kir21 inh: 0.25; KCNK3 inh: inactive; hERG protect: -3; KCNQ1 act: inactive

How did COc1ccc(NC(=O)c2cc(-c3cc(OC)c(OC)c(OC)c3)nc3ccccc23)cc1OC do in these assays?
KCNQ1 inh: inactive; KCNK9 block: inactive; Kir21 inh: -0.54; KCNK3 inh: inactive; hERG protect: -9; KCNQ1 act: inactive

What do the screens show for `COc1cc(C(CCN2CCCC2)c2c(OC)cc(OC)c3ccc(=O)oc23)cc(OC)c1OC` (centres undefined)?
KCNQ1 inh: inactive; KCNK9 block: inactive; Kir21 inh: 1.8; KCNK3 inh: inactive; hERG protect: -5; KCNQ1 act: inactive

How did Cc1ccc(Cl)cc1N1CCN(C(=O)CSc2nnc3n2C(C)(C)Cc2ccccc2-3)CC1 do in these assays?
KCNQ1 inh: 17*; KCNK9 block: inactive; Kir21 inh: 0.79; KCNK3 inh: -9*; hERG protect: -31; KCNQ1 act: inactive; KCNQ1 inh valid: 148*; CHO KCNQ1 ctr: 0.28*; KCNQ2 spec: 145%*; KCNQ1 KCNE1 spec: active

Results for Oc1c(C=Nc2cccc3cccnc23)sc2ccccc12 ?
KCNQ1 inh: 10*; KCNK9 block: -8.1*; Kir21 inh: 0.68; hERG protect: -18; KCNQ1 act: inactive; KCNQ1 inh valid: 88*; CHO KCNQ1 ctr: 0.36*; KCNQ2 spec: inactive; KCNQ1 KCNE1 spec: 134%*

Results for O=C(NC(NC1CCS(=O)(=O)C1)C(Cl)(Cl)Cl)c1ccc(Br)cc1 (centres undefined) ?
KCNQ1 inh: 10*; KCNK9 block: inactive; Kir21 inh: 0; KCNK3 inh: inactive; hERG protect: -14; KCNQ1 act: inactive; KCNQ1 inh valid: 64*; CHO KCNQ1 ctr: 0.51; KCNQ2 spec: 88%*; KCNQ1 KCNE1 spec: 36%*

How did CCOc1ncccc1C(=O)OCC(=O)NC(=O)NC(C)C do in these assays?
KCNQ1 inh: 8*; KCNK9 block: inactive; Kir21 inh: -2.5; KCNK3 inh: inactive; hERG protect: -12; KCNQ1 act: inactive; KCNQ1 inh valid: 0; CHO KCNQ1 ctr: 0.51; KCNQ2 spec: inactive; KCNQ1 KCNE1 spec: inactive

Source: PubChem BioAssay (Johns Hopkins Ion Channel Center)
